Columns and labels:
[1] = system: TPTX rats; test: Single IV injection in TPTX rats, serum Ca and Pi; format: in vivo, rat; details: for time for sPi to return to vehicle-control levels: single IV 24.3 nmol/kg; for sCa response versus sham-control level: single IV 24.3 nmol/kg (highest dose); for duration of modest, transient sCa increase and sPi decrease: single IV, dose 80-fold higher than that used for LA-PTH
[2] = system: cynomolgus monkeys; test: Single SC injection in cynomolgus monkeys, serum Ca; format: in vivo, cynomolgus monkey; details: SC 10 nmol/kg
Method in brief: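 Normal cynomolgus monkeys receive SC injections in two experiments, with serum Ca followed after injection. In experiment 1, animals get vehicle or test peptide at 0.25, 0.5 or 1.0 nmol/kg, three animals per dose.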

[3] = system: rats; details: daily injection 20 nmol/kg sc; cited from earlier work
[4] = in vivo; details: rat, iv, 24.3 nmol/kg
[5] = system: TPTX rats; format: in vivo, rat; details: once daily SC 9 nmol/kg
[6] = rat, in vivo, iv
[7] = system: HP patients; details: cited from earlier work
[8] = human, in vivo; cited from earlier work
[9] = HP patients, single SC injection

half-life [4]	Compound	time for sPi to return to vehicle-control levels [1]	sCa response versus sham-control level [1]	duration of modest, transient sCa increase and sPi decrease [1]	efficacy for elevating sCa compared with PTH(1–84) ([2]; n = 3)	serum calcium or phosphorus [3]	lumbar and femur BMD [5]	sCa versus vehicle-injected TPTX rats [5]	sPi versus vehicle-injected TPTX rats [5]	trabecular number at the distal femur [5]	time for sCa to return to vehicle-control levels [2]	peak sCa level ([2]; n = 2)	serum half-life t1/2 [6]	time for mean serum Ca to return to pre-dose, hypocalcemic levels [7, 9]	time of peak sCa levels post-administration [7, 9]	serum half-life times ([7]; human, in vivo, sc)	subjects with hypercalcemia at peak times ([7]; human, in vivo, sc)	true serum half-life in the blood [8]
7.8 min	CC[C@H](C)[C@H](NC(=O)[C@H](CCC(=O)O)NC(=O)[C@H](CO)NC(=O)[C@@H](NC(=O)[C@@H](N)CO)C(C)C)C(=O)N[C@@H](CCC(N)=O)C(=O)N[C@@H](CC(C)C)C(=O)N[C@@H](CCSC)C(=O)N[C@@H](Cc1c[nH]cn1)C(=O)N[C@@H](CC(N)=O)C(=O)N[C@@H](CC(C)C)C(=O)NCC(=O)N[C@@H](CCCCN)C(=O)N[C@@H](Cc1c[nH]cn1)C(=O)N[C@@H](CC(C)C)C(=O)N[C@@H](CC(N)=O)C(=O)N[C@@H](CO)C(=O)N[C@@H](CCSC)C(=O)N[C@@H](CCC(=O)O)C(=O)N[C@@H](CCCNC(=N)N)C(=O)N[C@H](C(=O)N[C@@H](CCC(=O)O)C(=O)N[C@@H](Cc1c[nH]c2ccccc12)C(=O)N[C@@H](CC(C)C)C(=O)N[C@@H](CCCNC(=N)N)C(=O)N[C@@H](CCCCN)C(=O)N[C@@H](CCCCN)C(=O)N[C@@H](CC(C)C)C(=O)N[C@@H](CCC(N)=O)C(=O)N[C@@H](CC(=O)O)C(=O)N[C@H](C(=O)N[C@@H](Cc1c[nH]cn1)C(=O)N[C@@H](CC(N)=O)C(=O)N[C@@H](Cc1ccccc1)C(=O)O)C(C)C)C(C)C [PTH(1–34)]	≤ 10 h	failed to attain the sCa levels seen in the sham-control animals	< 6 h	even less effective	little or no change												
	PTH(1–84): human parathyroid hormone, produced recombinantly	≤ 10 h	failed to attain the sCa levels seen in the sham-control animals	< 6 h			significantly increased	no persistent increase	only marginal reductions	significantly increased	≤ 24 h	~ 11.4 mg/dL	5.4 min	≤ 24 h	~7 h	two to three hours	71%	five minutes or less

Source: paper PMC4935665 (Journal of bone and mineral research : the official journal …, 2016)
